Key:
Format in all cases: ADME
[1] = Compound was evaluated, at a concentration of 20 mM acid, the solubility ratio is obtained by dividing the solubility of sickle hemoglobin (HbS) with the compound (grams per deciliter) by the solubility of the untreated sample (grams per deciliter); details: 20000 µM
In short: (§1)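 Sodium salt of acid (made with 1 equiv NaHCO3, 0.18 M stock in 0.15 M phosphate pH 7.4) diluted into HbS (~35 g %, 0.15 M phosphate), deoxygenated with dithionite, sealed in EPR tubes; final drug 5–40 mM. Spun alongside deoxy-HbS buffer control and 40 mM phenylalanine control; solubility at 35 °C, g/dL. Ratio = drug/control solubility; % increase relative to initial minus control; SD reported.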

[2] = Compound was evaluated, at a concentration of 5 mM acid, for its ability to increase the solubility of sickle hemoglobin; details: 5000 µM; in short: as §1
[3] = Compound was evaluated, at a concentration of 40 mM acid, for its ability to increase the solubility of sickle hemoglobin; details: 40000 µM; in short: as §1
[4] = Compound was evaluated, at a concentration of 5 mM acid, the solubility ratio is obtained by dividing the solubility of sickle hemoglobin (HbS) with the compound (grams per deciliter) by the solubility of the untreated sample (grams per deciliter); details: 5000 µM; in short: as §1
[5] = Compound was evaluated, at a concentration of 10 mM acid, for its ability to increase the solubility of sickle hemoglobin; details: 10000 µM; in short: as §1
[6] = Compound was evaluated, at a concentration of 40 mM acid, the solubility ratio is obtained by dividing the solubility of sickle hemoglobin (HbS) with the compound (grams per deciliter) by the solubility of the untreated sample (grams per deciliter); details: 40000 µM; in short: as §1
[7] = Compound was evaluated, at a concentration of 20 mM acid, for its ability to increase the solubility of sickle hemoglobin; details: 20000 µM; in short: as §1
[8] = Compound was evaluated, at a concentration of 10 mM acid, the solubility ratio is obtained by dividing the solubility of sickle hemoglobin (HbS) with the compound (grams per deciliter) by the solubility of the untreated sample (grams per deciliter); details: 10000 µM; in short: as §1
[9] = Compound was evaluated, at a concentration of 40 mM acid, for its ability to increase the solubility of sickle haemoglobin; details: 40000 µM; in short: as §1

Structure (SMILES): O=C(O)COCc1ccc(Br)cc1
- Solubility ratio [1]: 1.233
- HbS solubilized [2]: 13%
- HbS solubilized [3]: 87.7%
- Solubility ratio [4]: 1.059
- HbS solubilized [5]: 25.8%
- Solubility ratio [6]: 1.398
- HbS solubilized [7]: 51%
- Solubility ratio [8]: 1.118

Structure (SMILES): O=C(O)COCc1ccc(Cl)c(Cl)c1
- Solubility ratio [1]: 1.321
- HbS solubilized [2]: 22.1%
- HbS solubilized [9]: 88%
- Solubility ratio [4]: 1.087
- HbS solubilized [5]: 42.6%
- Solubility ratio [6]: 1.345
- HbS solubilized [7]: 82.3%
- Solubility ratio [8]: 1.166

Structure (SMILES): C=C(CC)C(=O)c1ccc(OCC(=O)O)c(Cl)c1Cl [ETHACRYNIC ACID]
- Solubility ratio [1]: 1.317
- HbS solubilized [2]: 25.3%
- HbS solubilized [3]: 89.4%
- Solubility ratio [4]: 1.106
- HbS solubilized [5]: 39.5%
- Solubility ratio [6]: 1.375
- HbS solubilized [7]: 76.2%
- Solubility ratio [8]: 1.166
